High-throughput results as filed in PubChem BioAssay.
MC4R ag barr – human MC4R agonism via beta-arrestin. P32245. U2OS MC4R beta-arrestin complementation, luminescence; percent of melanotan II response, DMSO zero. activation, % at 8.9 µM. 360,000 compounds, 0.98% hits;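 active = activation above a per-plate cutoff, the mean activation of sample wells on that plate plus 3 SD, cut at about 8% in these data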
Myeloid diff MLP – promotes myeloid progenitor differentiation | 360,000 compounds, 1% hits | calls only at 10 µM | ER-HoxA9 myeloid progenitors, lysozyme-GFP differentiation, flow cytometry;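 active = normalized GFP-positive differentiation at or above the plate's own cutoff, the solvent-only control mean plus 3 SD; inconclusive = no clear call, values can overlap the other calls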;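 also: cells exposed to compound for four days before flow analysis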
EBI2 antag – EBI2 (human) antagonism; EBI2 beta-arrestin recruitment, luminescence, 7a,25-OHC stimulated; inhibition, % at 5 µM; 360,000 compounds, 0.81% hits; AID 651636; P32249; in the data active = inhibition above about 38%;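 also: enzyme fragment complementation signal reports receptor beta-arrestin coupling in cells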
Granule exo inh – blocks lytic granule exocytosis; TALL-104 LAMP-1 surface exposure, flow cytometry; cells stimulated with thapsigargin and PMA; inhibition, % at 10 µM; 360,000 compounds, 0.66% hits; AID 651702;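 active = inhibition above about 55%, limit read from the data; inconclusive = no clear call, values can overlap the other calls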
MC4R antagonist – antagonists of human melanocortin 4 receptor (MC4R); inhibition, % at 6.5 µM; 360,000 compounds, 0.48% hits; P32245; MC4R-expressing cells, MTII-stimulated cAMP, LANCE TR-FRET;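 active = inhibition above its plate's cutoff, the mean of tested wells on that plate plus 3 SD, cut at about 29% in these data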
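Material – human MC4R-expressing U2OS cells · Repeats – no replicates · Detection – TR-FRET with Eu-cAMP and labeled anti-cAMP, 671 nm · Times – compound 30 min, challenge 1 h, detection 1 h · Compound – single nominal compound dose of 6.5 µM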
MC4R barr conf – human MC4R beta-arrestin agonism confirmation | shares compounds with MC4R ag barr | U2OS MC4R beta-arrestin recruitment, luminescence; scaled DMSO 0%, Melanotan II 100% | activation, % at 8.9 µM | 2,400 compounds, 31% hits;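 active = mean activation across replicates above the hit cutoff set in the earlier primary screen, cut at about 8% in these data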
MOR-DOR barr ag – counter-screen for MC4R agonists: agonists of mu-delta opioid heterodimer; shares compounds with MC4R ag barr; U2OS PathHunter beta-arrestin, beta-gal luminescence; percent of deltorphin B response, DMSO zero; activation, % at 9.2 µM; 2,400 compounds, 5.8% hits; AID 602194;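 active = mean activation across replicates exceeds the hit threshold derived in the earlier primary screen, cut at about 18% in these data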
Target sequence (P35372 whole entry, looked up): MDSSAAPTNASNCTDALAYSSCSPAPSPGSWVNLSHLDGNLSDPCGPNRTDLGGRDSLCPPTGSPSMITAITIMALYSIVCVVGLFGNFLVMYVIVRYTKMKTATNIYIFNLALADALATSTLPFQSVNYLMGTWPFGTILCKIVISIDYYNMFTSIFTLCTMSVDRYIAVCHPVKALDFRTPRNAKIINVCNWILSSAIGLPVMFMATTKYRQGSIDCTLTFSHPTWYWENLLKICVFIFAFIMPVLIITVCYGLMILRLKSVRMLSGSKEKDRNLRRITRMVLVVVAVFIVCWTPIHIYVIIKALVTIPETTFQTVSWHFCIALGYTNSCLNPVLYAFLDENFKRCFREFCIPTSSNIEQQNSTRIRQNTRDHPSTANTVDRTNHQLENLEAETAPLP
Target sequence (P41143 whole entry, looked up): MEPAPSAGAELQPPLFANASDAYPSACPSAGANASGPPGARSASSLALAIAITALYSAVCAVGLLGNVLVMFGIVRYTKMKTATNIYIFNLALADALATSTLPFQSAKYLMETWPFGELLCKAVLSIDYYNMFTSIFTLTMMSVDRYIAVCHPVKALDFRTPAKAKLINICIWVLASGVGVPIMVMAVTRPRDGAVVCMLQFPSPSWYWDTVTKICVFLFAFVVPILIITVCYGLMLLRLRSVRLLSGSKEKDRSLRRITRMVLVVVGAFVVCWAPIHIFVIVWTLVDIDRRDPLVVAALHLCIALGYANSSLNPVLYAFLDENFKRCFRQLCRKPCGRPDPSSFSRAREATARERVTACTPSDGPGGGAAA
Hits are given with their value; – = inactive; ? = inconclusive; · = not tested or not shown; + = active, no number. The list is not random: actives were taken first. Their share in the collection is about 3.7%.

SMILES | MC4R ag barr | Myeloid diff MLP | EBI2 antag | Granule exo inh | MC4R antagonist | MC4R barr conf | MOR-DOR barr ag
O=C(CCCCCn1c(=S)[nH]c2ccc(N3CCOCC3)cc2c1=O)NCc1ccc2c(c1)OCO2 | 13 | – | – | – | – | – | –
COc1cc(OC)cc(-c2nnc(SCC(=O)N(C(C)C)C(C)C)o2)c1 | – | – | – | – | – | · | ·
Cc1ccccc1NC(=O)Cc1nc(COC(=O)c2cc(Br)ccc2O)cs1 | 16.5 | – | – | – | – | – | –
C=CCn1c(SCC(=O)Nc2cc(C)on2)nc2ccccc21 | – | – | – | – | – | · | ·
COc1cccc(C(=O)Nc2ccc(NC(=O)c3cc4ccccc4o3)c(OC)c2)c1 | 10 | – | – | – | – | – | –
CCC(C)(C)C(=O)O[C@H]1C[C@@H](C)C=C2C=C[C@H](C)[C@H](CC[C@@H]3C[C@@H](O)CC(=O)O3)[C@H]21 | – | · | – | – | – | · | ·
COc1cccc(CC(NC(C)=O)C(=O)NC2CCN(S(=O)(=O)c3ccc(F)cc3)CC2)c1OC (centres undefined) | – | – | – | – | – | · | ·
COc1cc(C(F)(F)F)nc2ccc(C#CCOC(=O)Nc3ccccc3)cc12 | 14 | – | – | – | – | – | –
COc1cccc(-c2cnc3c(NC(C)=O)cc(-c4cc(OC)c(OC)c(OC)c4)cn23)c1 | 29 | – | – | – | – | 21 | –
COC(=O)[C@@]1(Cc2ccc(F)cc2)[C@H]2c3cc(C(=O)N4CCCC4)n(C)c3C[C@H]2CN1C(=O)c1ccccc1 | · | – | – | – | · | · | ·
O=C(COC(=O)c1cc(Br)ccc1O)Nc1ccc2c(c1)OCO2 | 10 | – | – | – | – | – | –
CC1Sc2ccc(S(=O)(=O)CCC(=O)NC3CCCCC3C)cc2NC1=O (centres undefined) | – | ? | – | – | – | · | ·
CCCCn1nnnc1C(c1ccccc1)N1CCN(c2ncccc2C(F)(F)F)CC1 (centres undefined) | · | – | – | – | · | · | ·
Cc1ccc(Nc2ccccc2)cc1 | – | – | – | – | – | · | ·
Clc1ccc(Cn2cc(/C=N/n3cnnc3)c3ccccc32)c(Cl)c1 | 16 | – | – | – | – | 11 | –
COc1ccc(C)cc1NC(=O)CSc1nnc2ccc(-c3cccnc3)nn12 | – | – | – | – | – | · | ·
O=C(NCc1ccc(F)cc1)C1CCN(S(=O)(=O)c2ccc(Cl)cc2)CC1 | – | – | – | – | – | · | ·
CN(C)CCNC(=O)c1cccc(-c2cnc3c(NC=O)cc(-c4cc(F)c(F)c(F)c4)cn23)c1 | – | – | – | – | – | · | ·
Cc1cc(C)n(CC(C)(O)c2ccccc2)n1 (centres undefined) | – | – | – | – | – | · | ·
COCCN=c1scc(C)n1/N=C/C1CC2C=CC1C2 (centres undefined) | – | – | – | – | – | · | ·
COCC(=O)Nc1c(C(=O)Nc2ccccc2OC)oc2ccccc12 | 22.0 | – | – | – | – | – | –
CN(C)CCNC(=O)c1cccc(-c2cc(NC=O)c3ncc(-c4cccc(C(F)(F)F)c4)n3c2)c1 | 23 | ? | – | – | – | 29 | –
CC(=O)Nc1cc(-c2ccc(C(=O)N3CCOCC3)cc2)cn2c(-c3ccc(C(C)=O)cc3)cnc12 | – | – | – | – | – | · | ·
COc1cc2nc(SCC(N)=O)n(CCC3=CCCCC3)c(=O)c2cc1OC | 12 | – | – | – | – | 8.4 | –
O=C1c2cccnc2C(=O)N1Cc1ccc(S(=O)(=O)N2CCN(c3ccc(Cl)cc3)CC2)cc1 | 11 | – | – | – | – | – | –
SMILES | MC4R ag barr | Myeloid diff MLP | EBI2 antag | Granule exo inh | MC4R antagonist | MC4R barr conf | MOR-DOR barr ag
COc1ccc(NC(=O)CSc2nnnn2C2CCCC2)cc1S(=O)(=O)N1CCOCC1 | – | – | – | – | – | · | ·
CNC(=S)N/N=C/c1c(C)nn(-c2cccc(Cl)c2)c1Cl | 22.0 | – | – | – | – | – | –
C/C(=N\NC(=O)c1cccc(O)c1)c1ccc(NC(=O)Cc2ccccc2)cc1 | – | – | – | – | – | · | ·
Cc1ccc2[nH]c(=O)c3cc(C(=O)N(CCCOC(C)C)Cc4ccco4)sc3c2c1 | 35 | – | – | – | – | 34 | –
Cc1ccc(S(=O)(=O)Nc2ccc(Nc3nccn4c(-c5ccc6ccccc6c5)cnc34)cc2)cc1 | – | – | – | – | – | · | ·
Cc1cccc(NC(=O)c2nc[nH]c2C(=O)NCCCCCNC(=O)OC(C)(C)C)c1 | 9.7 | – | – | – | – | – | –
Cc1cc(/C=C2\SC(=S)NC2=O)c(C)n1-c1ccc(O)cc1 | – | – | – | – | – | · | ·
CCOC(=O)C1=C(c2ccccc2)NC(N)=NC1c1ccc(OCc2ccc(Cl)cc2)c(OC)c1 (centres undefined) | 12 | – | – | – | – | 11 | –
CC(C)Oc1ccc(S(=O)(=O)N2CCCCC2)cc1NC(=O)C1CSC2(C)CCC(=O)N12 (centres undefined) | – | – | – | – | – | · | ·
CS(=O)(=O)c1ccc2nc(NC(=O)c3ccc(S(=O)(=O)NCC4CCCO4)cc3)sc2c1 (centres undefined) | – | – | – | – | – | · | ·
Cc1ccc(NC(=O)NCC2CC2(Cl)Cl)cc1 (centres undefined) | – | · | – | – | – | · | ·
CC(=O)c1nn(-c2cccc(Br)c2)cc1C(=O)c1ccc(Cl)cc1 | 32 | – | – | – | – | 13 | –
COc1c(F)c(F)c(C(=O)Nc2ccc(N3CCN(Cc4ccccc4)CC3)cc2)c(F)c1F | 11 | – | – | – | – | – | –
COc1ccc(-c2cnc3c(NC(C)=O)cc(-c4ccc(C(=O)N5CCOCC5)cc4)cn23)cc1OC | 11.2 | – | – | – | – | 9.4 | –
CCCCOc1ccc(/C=N/NC(=S)Nc2cc(C)ccc2C)cc1 | 11.7 | – | – | – | – | – | –
COc1cc(OC)cc(C(=O)OCCCOC(=O)c2cc(OC)cc(OC)c2)c1 | – | – | – | – | – | · | ·
O=C(COC(=O)C1CCCN1C(=O)C12CC3CC(CC(C3)C1)C2)c1ccc(Br)cc1 (centres undefined) | 14 | – | – | – | – | – | –
COc1cccc(/C=N/NC(=O)CCn2c3ccccc3c3ccccc32)c1 | 14.2 | – | – | – | – | – | –
CC(=O)Nc1cc(-c2ccc(C(=O)N3CCOCC3)cc2)cn2c(-c3ccccc3)cnc12 | 25.5 | – | – | – | – | 18.8 | –
Cc1cc(NC(=O)COc2ccc3oc4ccccc4c3c2)no1 | 10.1 | – | – | – | – | – | –
COC(=O)Cn1cc(/C=C(/C#N)C(=O)N2CCOCC2)c2ccccc21 | – | – | – | – | – | · | ·
CC(=O)c1cccc(NC(=O)c2cccc3c(-c4cccc(C(N)=O)c4)coc23)c1 | 20.1 | – | – | – | – | – | –
Cc1ccccc1Cn1ccc(NC(=O)c2cc3nc(-c4ccco4)cc(C(F)(F)F)n3n2)n1 | 15 | – | – | – | – | – | –
Cn1c(SCC(=O)Nc2cccc(F)c2)nc2c(c1=O)SCC2 | – | – | – | – | – | · | ·
COCCCNC(=O)CN(Cc1ccccc1)S(=O)(=O)c1ccccc1 | – | – | – | – | – | · | ·
COc1ccc(CN2CCn3ncc(C(=O)Nc4cc(C)cc(C)c4)c3C2=O)cc1 | 32 | – | – | – | – | – | –
CC1(C)C[C@H]2C3=CCC4[C@@]5(C)CC[C@H](O[C@@H]6O[C@H](C(=O)O)[C@@H](O)[C@H](O)[C@H]6O)[C@@](C)(CO)C5CC[C@@]4(C)[C@]3(C)C[C@H](O)[C@@]2(CO)[C@@H](O)[C@@H]1O (some centres undefined) | – | – | – | – | – | · | ·
O=C(NCC1OCCc2ccccc21)c1ccc(NC(=O)c2ccccc2Cl)cc1 (centres undefined) | – | – | – | – | – | · | ·
